ChEMBL document CHEMBL3112482, “Nonclassical antifolates, part 5. Benzodiazepine analogs as a new class of DHFR inhibitors: synthesis, antitumor testing and molecular modeling study” (Eur J Med Chem, 2014)

What was measured:
[1] = molecular target: T1, Dihydrofolate reductase (Bos taurus, UniProt P00376); test: Inhibition of bovine liver DHFR measured for every 1 min of 10 mins
T1 sequence (P00376 whole entry): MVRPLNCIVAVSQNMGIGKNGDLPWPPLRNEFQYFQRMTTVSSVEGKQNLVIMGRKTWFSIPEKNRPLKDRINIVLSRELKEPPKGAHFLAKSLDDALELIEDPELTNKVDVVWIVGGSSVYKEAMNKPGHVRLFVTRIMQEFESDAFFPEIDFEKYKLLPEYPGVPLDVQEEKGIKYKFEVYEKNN

[2] = molecular target: Dihydrofolate reductase (Bos taurus) (UniProt P00376); test: Ratio of MTX IC50 to compound IC50 for bovine liver DHFR
Method in brief: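 Bovine liver DHFR in Tris buffer pH 7.5, with dihydrofolate substrate. Final working levels were 0.29 g/l NADPH and 15 U/l DHFR. Absorbance was read at 340 nm at room temperature in kinetic mode every 1 min for 10 min. ΔA/min was taken relative to DMSO control to give % inhibition versus log concentration, from which the IC50 was derived. Methotrexate was the reference.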

[3] = Cytotoxicity against human melanoma cells at 10 uM after 48 hrs; type: functional; conditions: Melanoma cell
Method in brief: (§1)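 Single-dose primary screen in the NCI 60 human tumour cell line panel, run at the NCI facility. The panel covers nine subpanels: leukaemia, non-small cell lung, colon, CNS, melanoma, ovarian, renal, prostate and breast. Read-out was percent growth of treated cells, shown as a mean graph and reported as percent growth inhibition.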

[4] = Cytotoxicity against human colon cancer cells at 10 uM after 48 hrs; type: functional; conditions: Cancer cell lines; method in brief: as §1
[5] = Cytotoxicity against human prostate cancer cells at 10 uM after 48 hrs; type: functional; conditions: Cancer cell lines
[6] = Cytotoxicity against human non-small cell lung cancer cells at 10 uM after 48 hrs; type: functional; conditions: Cancer cell lines; method in brief: as §1
[7] = Cytotoxicity against human leukemia cells at 10 uM after 48 hrs; type: functional; conditions: Leukemia cell
[8] = Cytotoxicity against human renal cancer cells at 10 uM after 48 hrs; type: functional; conditions: Cancer cell lines
[9] = Cytotoxicity against human CNS cancer cells at 10 uM after 48 hrs; type: functional; conditions: Cancer cell lines
[10] = Cytotoxicity against human breast cancer cells at 10 uM after 48 hrs; type: functional; conditions: Cancer cell lines; method in brief: as §1
[11] = read-out: LC50 (the source's name)

## COc1ccc(/C=C2\CCCC3=C(c4ccc(OC)cc4)Nc4cc(C)c(C)cc4N=C32)cc1
[1]
  IC50: 0.1 µM

## COc1ccc(/C=C2\CCCC3=C(c4ccc(OC)c(OC)c4)Nc4cc(C)c(C)cc4N=C32)cc1OC
[1]
  IC50: 0.004 µM
[2]
  Ratio IC50: 20

## Brc1ccc(/C=C2\CCCC3=C(c4ccc(Br)cc4)Nc4ccccc4N=C32)cc1
[1]
  IC50: 65 µM

## Cc1cc2c(cc1C)NC(c1ccc(Br)cc1)=C1CCC/C(=C\c3ccc(Br)cc3)C1=N2
[1]
  IC50: 21 µM

## O=c1[nH]cc(F)c(=O)[nH]1 [FLUOROURACIL]
[3]
  GI50: 70.6 µM
  TGI: > 100 µM
[3]; [11]
  CC50: > 100 µM
[4]
  GI50: 8.4 µM
  TGI: > 100 µM
[4]; [11]
  CC50: > 100 µM
[5]
  GI50: 22.7 µM
  TGI: > 100 µM
[6]
  GI50: > 100 µM
  TGI: > 100 µM
[6]; [11]
  CC50: > 100 µM
[7]
  TGI: > 100 µM
[8]
  CC50: > 100 µM
  GI50: 45.6 µM
  TGI: > 100 µM
[9]
  TGI: > 100 µM
[9]; [11]
  CC50: > 100 µM
[10]
  GI50: 76.4 µM
  TGI: > 100 µM

## COc1ccc(/C=C2\CCCC3=C(c4ccc(OC)c(OC)c4)Nc4ccccc4N=C32)cc1OC
[1]
  IC50: 0.06 µM
